Active and inactive are the calls of the source. No cut-off for these calls is given here.
Columns and labels:
Schistosoma mansoni [1] = assay: Antischistosomal activity against Schistosoma mansoni Puerto Rican infected mouse assessed as reduction in live schistosomes at 301 mg/kg/day, through diet for 14 days; format: functional; conditions: 336 h
Procedure, shortened: (§1)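 Mice carrying a Puerto Rican strain of S. mansoni received drug mixed into a powdered diet for 14 days, with dose expressed as mg/kg per day. The read-out was the reduction in live schistosomes in the infected mice.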

Schistosoma mansoni [2] = assay: Antischistosomal activity against Schistosoma mansoni Puerto Rican infected mouse assessed as infected mouse at 301 mg/kg/day, through diet for 14 days; format: functional; procedure, shortened: as §1
Schistosoma mansoni [3] = assay: Antischistosomal activity against Schistosoma mansoni infected rhesus monkey assessed as removal of all worms at 200 mg/kg/day, through gavage for 5 to 10 days; format: functional, organism-based
Procedure, shortened: (§2)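 S. mansoni-infected rhesus monkeys were dosed daily by gavage. Assessment was by egg output over time (temporary suppression) and by the number of live and dead worms remaining in the treated animal.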

Schistosoma mansoni [4] = assay: Antischistosomal activity against Schistosoma mansoni infected rhesus monkey assessed as temporary egg suppression at 200 mg/kg/day, through gavage for 10 days; format: functional, organism-based; procedure, shortened: as §2
Schistosoma mansoni [5] = assay: Antischistosomal activity against Schistosoma mansoni Puerto Rican infected mouse assessed as infected mouse at 298 mg/kg/day, through diet for 14 days; format: functional; procedure, shortened: as §1
Schistosoma mansoni [6] = assay: Antischistosomal activity against Schistosoma mansoni Puerto Rican infected mouse assessed as reduction in live schistosomes at 298 mg/kg/day, through diet for 14 days; format: functional; conditions: 336 h; procedure, shortened: as §1
Schistosoma mansoni [7] = assay: Antischistosomal activity against Schistosoma mansoni Puerto Rican infected mouse assessed as reduction in live schistosomes at 100 mg/kg/day, through gavage for 10 days; format: functional; conditions: po, 240 h
Schistosoma mansoni [8] = assay: Antischistosomal activity against Schistosoma mansoni Puerto Rican infected mouse assessed as infected mouse at 200 mg/kg/day, through gavage for 5 days; format: functional
Schistosoma mansoni [9] = assay: Antischistosomal activity against Schistosoma mansoni Puerto Rican infected mouse assessed as infected mouse at 269 mg/kg/day, through diet for 14 days; format: functional; procedure, shortened: as §1
Schistosoma mansoni [10] = assay: Antischistosomal activity against Schistosoma mansoni Puerto Rican infected mouse assessed as reduction in live schistosomes at 269 mg/kg/day, through diet for 14 days; format: functional; conditions: 336 h; procedure, shortened: as §1
Schistosoma mansoni [11] = assay: Antischistosomal activity against Schistosoma mansoni Puerto Rican infected mouse assessed as reduction in live schistosomes at 200 mg/kg/day, through gavage for 5 days; format: functional; conditions: po, 120 h
Schistosoma mansoni [12] = assay: Antischistosomal activity against Schistosoma mansoni Puerto Rican infected mouse assessed as infected mouse at 100 mg/kg/day, through gavage for 10 days; format: functional
Schistosoma mansoni [13] = assay: Antischistosomal activity against Schistosoma mansoni Puerto Rican infected mouse assessed as reduction in live schistosomes at 297 mg/kg/day, through diet for 14 days; format: functional; conditions: 336 h; procedure, shortened: as §1
Schistosoma mansoni [14] = assay: Antischistosomal activity against Schistosoma mansoni Puerto Rican infected mouse assessed as infected mouse at 297 mg/kg/day, through diet for 14 days; format: functional; procedure, shortened: as §1
Schistosoma mansoni [15] = assay: Antischistosomal activity against Schistosoma mansoni Puerto Rican infected mouse assessed as infected mouse at 336 mg/kg/day, through diet for 14 days; format: functional; procedure, shortened: as §1
Schistosoma mansoni [16] = assay: Antischistosomal activity against Schistosoma mansoni Puerto Rican infected mouse assessed as reduction in live schistosomes at 336 mg/kg/day, through diet for 14 days; format: functional; conditions: 336 h; procedure, shortened: as §1
Schistosoma mansoni [17] = assay: Antischistosomal activity against Schistosoma mansoni Puerto Rican infected mouse assessed as reduction in live schistosomes at 265 mg/kg/day, through diet for 14 days; format: functional; conditions: 336 h; procedure, shortened: as §1
Schistosoma mansoni [18] = assay: Antischistosomal activity against Schistosoma mansoni Puerto Rican infected mouse assessed as infected mouse at 265 mg/kg/day, through diet for 14 days; format: functional; procedure, shortened: as §1
Schistosoma mansoni [19] = assay: Antischistosomal activity against Schistosoma mansoni Puerto Rican infected mouse assessed as infected mouse at 302 mg/kg/day, through diet for 14 days; format: functional; procedure, shortened: as §1
Schistosoma mansoni [20] = assay: Antischistosomal activity against Schistosoma mansoni Puerto Rican infected mouse assessed as reduction in live schistosomes at 302 mg/kg/day, through diet for 14 days; format: functional; conditions: 336 h; procedure, shortened: as §1
Schistosoma mansoni [21] = assay: Antischistosomal activity against Schistosoma mansoni Puerto Rican infected mouse assessed as infected mouse at 332 mg/kg/day, through diet for 14 days; format: functional; procedure, shortened: as §1
Schistosoma mansoni [22] = assay: Antischistosomal activity against Schistosoma mansoni Puerto Rican infected mouse assessed as reduction in live schistosomes at 332 mg/kg/day, through diet for 14 days; format: functional; conditions: 336 h; procedure, shortened: as §1
Schistosoma mansoni [23] = assay: Antischistosomal activity against Schistosoma mansoni Puerto Rican infected mouse assessed as reduction in live schistosomes at 249 mg/kg/day, through diet for 14 days; format: functional; conditions: 336 h; procedure, shortened: as §1
Schistosoma mansoni [24] = assay: Antischistosomal activity against Schistosoma mansoni Puerto Rican infected mouse assessed as infected mouse at 249 mg/kg/day, through diet for 14 days; format: functional; procedure, shortened: as §1
Schistosoma mansoni [25] = assay: Antischistosomal activity against Schistosoma mansoni Puerto Rican infected mouse assessed as reduction in live schistosomes at 347 mg/kg/day, through diet for 14 days; format: functional; conditions: 336 h; procedure, shortened: as §1
Schistosoma mansoni [26] = assay: Antischistosomal activity against Schistosoma mansoni Puerto Rican infected mouse assessed as infected mouse at 347 mg/kg/day, through diet for 14 days; format: functional; procedure, shortened: as §1

## CC1(c2ccc(Cl)cc2Cl)NC(=O)NC1=O (stereo unspecified)
Schistosoma mansoni [1]
  inhibition in vivo at 301 mg/kg/day: 8%
Schistosoma mansoni [2]
  Activity: 100%

## O=C1NC(=O)C(c2cc(Cl)c(Cl)cc2Cl)N1 (stereo unspecified)
Schistosoma mansoni [3]
  inhibition: Active
Schistosoma mansoni [4]
  inhibition: Dose-dependent effect

## CC1(c2cccc([N+](=O)[O-])c2)NC(=O)NC1=O (stereo unspecified)
Schistosoma mansoni [5]
  Activity: 100%
Schistosoma mansoni [6]
  inhibition in vivo at 298 mg/kg/day: 0%

## O=C1[N-]C(=O)C(c2cc(Cl)c(Cl)cc2Cl)N1.[Na+] (stereo unspecified)
Schistosoma mansoni [7]
  inhibition in vivo at 100 mg/kg/day: 76%
Schistosoma mansoni [8]
  Activity: 100%
Schistosoma mansoni [9]
  Activity: 100%
Schistosoma mansoni [10]
  inhibition in vivo at 269 mg/kg/day: 65%
Schistosoma mansoni [11]
  inhibition in vivo at 200 mg/kg/day: 86%
Schistosoma mansoni [12]
  Activity: 100%

## CC1(c2cc(Cl)c(Cl)cc2Cl)NC(=O)NC1=O (stereo unspecified)
Schistosoma mansoni [13]
  inhibition in vivo at 297 mg/kg/day: 90%
Schistosoma mansoni [14]
  Activity: 66%

## CN1C(=O)C(c2cc(Cl)c(Cl)cc2Cl)N(C)C1=O (stereo unspecified)
Schistosoma mansoni [15]
  Activity: 83%
Schistosoma mansoni [16]
  inhibition in vivo at 336 mg/kg/day: 88%

## CN1C(=O)NC(c2cc(Cl)c(Cl)cc2Cl)C1=O (stereo unspecified)
Schistosoma mansoni [17]
  inhibition in vivo at 265 mg/kg/day: 83%
Schistosoma mansoni [18]
  Activity: 33%

## O=C1NC(=O)C(c2ccc(Cl)cc2Cl)N1 (stereo unspecified)
Schistosoma mansoni [19]
  Activity: 100%
Schistosoma mansoni [20]
  inhibition in vivo at 302 mg/kg/day: 36%

## Cc1c(Cl)ccc(C2(C)NC(=O)NC2=O)c1Cl (stereo unspecified)
Schistosoma mansoni [21]
  Activity: 100%
Schistosoma mansoni [22]
  inhibition in vivo at 332 mg/kg/day: 26%

## O=C1NCCN1c1ncc([N+](=O)[O-])s1 [NIRIDAZOLE]
Schistosoma mansoni [23]
  inhibition in vivo at 249 mg/kg/day: 99%
Schistosoma mansoni [24]
  Activity: 17%

## O=C1NC(=O)C(c2c(Cl)cccc2Cl)N1 (stereo unspecified)
Schistosoma mansoni [25]
  inhibition in vivo at 347 mg/kg/day: 2%
Schistosoma mansoni [26]
  Activity: 100%

Reference: ChEMBL document CHEMBL3244429, “Antischistosomal effects of 5-(2,4,5-trichlorophenyl)hydantoin and related compounds” (J Med Chem, 1977)
